Reference: ChEMBL document CHEMBL4138062, “Pyrazolobenzothiazine-based carbothioamides as new structural leads for the inhibition of monoamine oxidases: design, synthesis, in vitro bioevaluation and molecular docking studies” (Medchemcomm, 2017)

What was measured:
[1] = molecular target: T1, Amine oxidase [flavin-containing] A (Homo sapiens, UniProt P21397); test: Inhibition of human MAOA at 0.1 mM pre-incubated for 10 mins before p-tyramine substrate addition and measured after 10 mins by amplex red reagent-based microplate fluorescence reader analysis
T1 sequence (P21397 whole entry): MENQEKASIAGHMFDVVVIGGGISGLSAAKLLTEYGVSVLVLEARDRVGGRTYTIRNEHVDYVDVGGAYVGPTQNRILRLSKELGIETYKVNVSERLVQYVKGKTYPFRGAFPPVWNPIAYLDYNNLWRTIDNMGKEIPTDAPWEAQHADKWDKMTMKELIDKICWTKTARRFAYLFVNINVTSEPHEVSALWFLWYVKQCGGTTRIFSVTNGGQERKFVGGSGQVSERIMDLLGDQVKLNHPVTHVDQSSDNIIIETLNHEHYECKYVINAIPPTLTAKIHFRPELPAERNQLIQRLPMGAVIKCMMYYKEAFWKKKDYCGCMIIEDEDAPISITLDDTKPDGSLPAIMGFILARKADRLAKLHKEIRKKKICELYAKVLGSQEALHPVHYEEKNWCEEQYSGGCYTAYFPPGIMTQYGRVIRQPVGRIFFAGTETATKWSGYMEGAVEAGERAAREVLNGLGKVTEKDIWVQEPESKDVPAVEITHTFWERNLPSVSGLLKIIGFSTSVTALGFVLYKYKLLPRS
Method in brief: (§1)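 The reaction in 50 mM phosphate buffer (pH 7.4) was preincubated with enzyme and test compound at 37 °C for 10 min. p-Tyramine (3 mM solution) and Amplex Red reagent were then added, and the mix was held at 37 °C for 10 min. Resorufin fluorescence (ex 544, em 590 nm) from H2O2 was read. Percent inhibition was taken at 100 μM final concentration, in triplicate.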

[2] = molecular target: T2, Amine oxidase [flavin-containing] B (Homo sapiens, UniProt P27338); test: Inhibition of human MAOB at 0.1 mM pre-incubated for 10 mins before p-tyramine substrate addition and measured after 10 mins by amplex red reagent-based microplate fluorescence reader analysis; method in brief: as §1
T2 sequence (P27338 whole entry): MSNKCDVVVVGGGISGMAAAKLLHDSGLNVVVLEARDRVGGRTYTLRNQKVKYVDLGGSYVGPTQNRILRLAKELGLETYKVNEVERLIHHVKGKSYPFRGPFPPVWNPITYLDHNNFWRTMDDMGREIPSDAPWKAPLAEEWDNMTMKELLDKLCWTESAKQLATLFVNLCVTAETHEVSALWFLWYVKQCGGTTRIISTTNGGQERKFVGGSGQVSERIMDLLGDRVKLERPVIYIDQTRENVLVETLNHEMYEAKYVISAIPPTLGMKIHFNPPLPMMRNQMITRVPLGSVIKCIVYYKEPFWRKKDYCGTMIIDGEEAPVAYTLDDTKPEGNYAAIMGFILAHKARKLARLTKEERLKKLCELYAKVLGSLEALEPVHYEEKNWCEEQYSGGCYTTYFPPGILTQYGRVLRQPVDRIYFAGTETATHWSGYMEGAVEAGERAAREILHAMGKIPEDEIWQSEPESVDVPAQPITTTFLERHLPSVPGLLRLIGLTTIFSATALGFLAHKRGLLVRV

[3] = molecular target: T1, Amine oxidase [flavin-containing] A; test: Inhibition of human MAOA pre-incubated for 10 mins before p-tyramine substrate addition and measured after 10 mins by amplex red reagent-based microplate fluorescence reader analysis
[4] = molecular target: T2, Amine oxidase [flavin-containing] B

Compound | inhibition at 100 µM [1] [%] | inhibition at 100 µM [2] [%] | IC50 [3] [µM] | IC50 [4] [µM] | inhibition (INH) ([1]; 100 µM) [%] | inhibition (INH) ([2]; 100 µM) [%]
Cc1c2c(nn1-c1ccc(/C=N/NC(=S)NCc3ccccc3)cc1)-c1ccccc1S(=O)(=O)N2C | > 50 | > 50 | 76.2 | 4.72 | – | –
CN1c2c(nn(-c3ccc(/C=N/NC(=S)NCc4ccccc4)cc3)c2-c2ccccc2)-c2ccccc2S1(=O)=O | > 50 | > 50 | 10.6 | 0.64 | – | –
Cc1ccc(NC(=S)N/N=C/c2ccc(-n3nc4c(c3-c3ccccc3)N(C)S(=O)(=O)c3ccccc3-4)cc2)c(C)c1 | > 50 | > 50 | 9.15 | 0.75 | – | –
CN1c2c(nn(-c3ccc(/C=N/NC(=S)Nc4cccc(Cl)c4)cc3)c2-c2ccccc2)-c2ccccc2S1(=O)=O | > 50 | > 50 | 7.73 | 20.9 | – | –
CN1c2c(nn(-c3ccc(/C=N/NC(=S)Nc4cccc(F)c4)cc3)c2-c2ccccc2)-c2ccccc2S1(=O)=O | > 50 | > 50 | 9.02 | 1.76 | – | –
Cc1c2c(nn1-c1ccc(/C=N/NC(=S)NCN3CCOCC3)cc1)-c1ccccc1S(=O)(=O)N2C | > 50 | > 50 | 64.8 | 4.34 | – | –
CCc1ccc(NC(=S)N/N=C/c2ccc(-n3nc4c(c3-c3ccccc3)N(C)S(=O)(=O)c3ccccc3-4)cc2)cc1 | > 50 | > 50 | 8.18 | 0.02 | – | –
Cc1c2c(nn1-c1ccc(/C=N/NC(N)=S)cc1)-c1ccccc1S(=O)(=O)N2C | > 50 | 36 | 31.2 | – | – | –
CN1c2c(nn(-c3ccc(/C=N/NC(=S)Nc4ccccc4Cl)cc3)c2-c2ccccc2)-c2ccccc2S1(=O)=O | > 50 | > 50 | 33.8 | 0.68 | – | –
Cc1c2c(nn1-c1ccc(/C=N/NC(=S)Nc3ccc(F)cc3)cc1)-c1ccccc1S(=O)(=O)N2C | > 50 | 41 | 30.2 | – | – | –
Cc1c2c(nn1-c1ccc(/C=N/NC(=S)Nc3ccccc3Cl)cc1)-c1ccccc1S(=O)(=O)N2C | > 50 | > 50 | 4.06 | 6.21 | – | –
Cc1cccc(C)c1NC(=S)N/N=C/c1ccc(-n2nc3c(c2C)N(C)S(=O)(=O)c2ccccc2-3)cc1 | – | – | – | – | > 50 | > 50
CN1c2c(nn(-c3ccc(/C=N/NC(=S)Nc4ccccc4)cc3)c2-c2ccccc2)-c2ccccc2S1(=O)=O | > 50 | > 50 | 27.2 | 2.49 | – | –
Cc1cccc(C)c1NC(=S)N/N=C/c1ccc(-n2nc3c(c2-c2ccccc2)N(C)S(=O)(=O)c2ccccc2-3)cc1 | > 50 | > 50 | 65.7 | 0.77 | – | –
Cc1c2c(nn1-c1ccc(/C=N/NC(=S)Nc3ccccc3)cc1)-c1ccccc1S(=O)(=O)N2C | > 50 | > 50 | 3.69 | 4.15 | – | –
Cc1c2c(nn1-c1ccc(/C=N/NC(=S)Nc3ccc(Cl)cc3)cc1)-c1ccccc1S(=O)(=O)N2C | > 50 | > 50 | 3.49 | 0.43 | – | –

Further molecules by falling IC50 [3], results first:

inhibition at 100 µM [1] [%] | inhibition at 100 µM [2] [%] | IC50 [3] [µM] | IC50 [4] [µM] | inhibition (INH) ([1]; 100 µM) [%] | inhibition (INH) ([2]; 100 µM) [%] | Compound
> 50 | > 50 | 3.07 | 2.99 | – | – | CN1c2c(nn(-c3ccc(/C=N/NC(=S)NCN4CCOCC4)cc3)c2-c2ccccc2)-c2ccccc2S1(=O)=O
> 50 | > 50 | 2.33 | 6.99 | – | – | CN1c2c(nn(-c3ccc(/C=N/NC(=S)Nc4ccc(F)cc4)cc3)c2-c2ccccc2)-c2ccccc2S1(=O)=O
> 50 | > 50 | 2.06 | 3.27 | – | – | CN1c2c(nn(-c3ccc(/C=N/NC(=S)Nc4ccc(Cl)cc4)cc3)c2-c2ccccc2)-c2ccccc2S1(=O)=O
> 50 | > 50 | 1.77 | 2.91 | – | – | CCc1ccc(NC(=S)N/N=C/c2ccc(-n3nc4c(c3C)N(C)S(=O)(=O)c3ccccc3-4)cc2)cc1
> 50 | > 50 | 1.42 | 3.83 | – | – | Cc1c2c(nn1-c1ccc(/C=N/NC(=S)Nc3ccccc3F)cc1)-c1ccccc1S(=O)(=O)N2C
> 50 | > 50 | 1.13 | 0.11 | – | – | Cc1ccc(NC(=S)N/N=C/c2ccc(-n3nc4c(c3C)N(C)S(=O)(=O)c3ccccc3-4)cc2)c(C)c1
> 50 | > 50 | 1.11 | 2.89 | – | – | Cc1c2c(nn1-c1ccc(/C=N/NC(=S)Nc3cccc(Cl)c3)cc1)-c1ccccc1S(=O)(=O)N2C
> 50 | > 50 | 0.97 | 2.39 | – | – | CN1c2c(nn(-c3ccc(/C=N/NC(N)=S)cc3)c2-c2ccccc2)-c2ccccc2S1(=O)=O
> 50 | 19 | 0.54 | – | – | – | CN1c2c(nn(-c3ccc(/C=N/NC(=S)Nc4ccccc4F)cc3)c2-c2ccccc2)-c2ccccc2S1(=O)=O
> 50 | > 50 | 0.47 | 1.68 | – | – | Cc1c2c(nn1-c1ccc(/C=N/NC(=S)Nc3cccc(F)c3)cc1)-c1ccccc1S(=O)(=O)N2C
> 50 | > 50 | 0.01 | 3.13 | – | – | Cc1ccccc1NC(=S)N/N=C/c1ccc(-n2nc3c(c2C)N(C)S(=O)(=O)c2ccccc2-3)cc1
> 50 | > 50 | 0.003 | 29.5 | – | – | Cc1ccc(NC(=S)N/N=C/c2ccc(-n3nc4c(c3C)N(C)S(=O)(=O)c3ccccc3-4)cc2)cc1
